Values after ≈ are worked out from the molar mass of the structure shown.
Columns and labels:
[1] = test system: Enterococcus faecalis; experiment: Antibacterial activity against Enterococcus faecalis ATCC 29212 by broth microdilution method; assay type: functional
Outline: (§1)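 NCCLS broth microdilution in Mueller–Hinton broth, DMSO stocks. Twofold series of 1600 to 0.39 μg/ml, or 1000 to 0.975 μg/ml for some compounds. Inoculum set to 0.5 McFarland (1×10^8 CFU/ml), diluted 1/10, giving 5×10^5 CFU/ml per well. Plates incubated 16-20 h at 35 °C. MIC taken as the lowest concentration preventing visible growth. Ampicillin reference.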

[2] = test system: Staphylococcus aureus; experiment: Antibacterial activity against Staphylococcus aureus ATCC 25923 by broth microdilution method; assay type: functional; outline: as §1

SMILES | MIC [1] [µM] | MIC [2] [µM]
CN1O[C@H]2C(=O)N(c3ccccc3)C(=O)[C@H]2[C@@H]1c1ccc(Cl)cc1 | 1170 (≈ 401 µg/mL) | 1170 (≈ 401 µg/mL)
CN1O[C@H]2C(=O)N(c3ccccc3)C(=O)[C@H]2[C@H]1c1ccc(Cl)cc1 | 730 (≈ 250 µg/mL) | 360 (≈ 123 µg/mL)
CN1C(=O)[C@H]2[C@@H](c3ccc(Cl)cc3)N(C)O[C@H]2C1=O | 1430 (≈ 401 µg/mL) | 1430 (≈ 401 µg/mL)
CN1C(=O)[C@@H]2[C@@H](ON(C)[C@H]2c2ccc(Cl)cc2)C1=O | 1430 (≈ 401 µg/mL) | 1430 (≈ 401 µg/mL)
CN(C)c1ccc([C@@H]2[C@@H]3C(=O)N(c4ccccc4)C(=O)[C@@H]3ON2C)cc1 | > 4550 | 4550 (≈ 1600 µg/mL)
CCN(CC)c1ccc([C@H]2[C@@H]3C(=O)N(c4ccccc4)C(=O)[C@@H]3ON2C)cc1 | 4220 (≈ 1600 µg/mL) | 4220 (≈ 1600 µg/mL)
CN(C)c1ccc([C@H]2[C@@H]3C(=O)N(c4ccccc4)C(=O)[C@@H]3ON2C)cc1 | 710 (≈ 249 µg/mL) | 360 (≈ 127 µg/mL)
CN1C(=O)[C@H]2[C@@H](c3ccc([N+](=O)[O-])cc3)N(C)O[C@H]2C1=O | 690 (≈ 201 µg/mL) | 1370 (≈ 399 µg/mL)
CCN(CC)c1ccc([C@H]2[C@@H]3C(=O)N(C)C(=O)[C@@H]3ON2C)cc1 (relative stereo) | 630 (≈ 200 µg/mL) | 630 (≈ 200 µg/mL)
CN1C(=O)[C@@H]2[C@@H](ON(C)[C@H]2c2ccc(Br)cc2)C1=O (relative stereo) | 620 (≈ 202 µg/mL) | 310 (≈ 101 µg/mL)
Cc1ccc([C@H]2[C@@H]3C(=O)N(c4ccccc4)C(=O)[C@@H]3ON2C)cc1 (relative stereo) | 1240 (≈ 400 µg/mL) | 620 (≈ 200 µg/mL)
CN1C(=O)[C@H]2[C@@H](c3ccccc3)N(C)O[C@H]2C1=O (relative stereo) | 1620 (≈ 399 µg/mL) | 810 (≈ 199 µg/mL)
CN1O[C@H]2C(=O)N(c3ccccc3)C(=O)[C@H]2[C@H]1c1cccc(Br)c1 (relative stereo) | 650 (≈ 252 µg/mL) | 320 (≈ 124 µg/mL)
COc1ccc([C@H]2[C@@H]3C(=O)N(C)C(=O)[C@@H]3ON2C)cc1 (relative stereo) | > 5790 | 1450 (≈ 401 µg/mL)
CN1C(=O)[C@H]2[C@@H](c3cccc(Cl)c3)N(C)O[C@H]2C1=O (relative stereo) | 2850 (≈ 800 µg/mL) | 1430 (≈ 401 µg/mL)
CN1C(=O)[C@H]2[C@@H](c3cccc(Br)c3)N(C)O[C@H]2C1=O (relative stereo) | 620 (≈ 202 µg/mL) | 1230 (≈ 400 µg/mL)
CCN(CC)c1ccc([C@@H]2[C@@H]3C(=O)N(c4ccccc4)C(=O)[C@@H]3ON2C)cc1 (relative stereo) | 660 (≈ 250 µg/mL) | 330 (≈ 125 µg/mL)
CN1C(=O)[C@@H]2[C@@H](ON(C)[C@H]2c2cccc(Br)c2)C1=O (relative stereo) | 1230 (≈ 400 µg/mL) | 620 (≈ 202 µg/mL)
CN1O[C@H]2C(=O)N(c3ccccc3)C(=O)[C@H]2[C@@H]1c1ccccc1 (relative stereo) | 1620 (≈ 500 µg/mL) | 410 (≈ 126 µg/mL)
CN1O[C@H]2C(=O)N(c3ccccc3)C(=O)[C@H]2[C@@H]1c1cccc(Br)c1 (relative stereo) | 520 (≈ 201 µg/mL) | 130 (≈ 50.3 µg/mL)
CN1C(=O)[C@H]2[C@@H](c3ccc(Br)cc3)N(C)O[C@H]2C1=O (relative stereo) | 1230 (≈ 400 µg/mL) | 2460 (≈ 800 µg/mL)
CN1C(=O)[C@@H]2[C@@H](ON(C)[C@H]2c2ccccc2)C1=O (relative stereo) | 1020 (≈ 251 µg/mL) | 510 (≈ 126 µg/mL)
CN1C(=O)[C@H]2[C@@H](c3ccc(N(C)C)cc3)N(C)O[C@H]2C1=O (relative stereo) | 1380 (≈ 399 µg/mL) | 1380 (≈ 399 µg/mL)
CC1(C)S[C@@H]2[C@H](NC(=O)[C@H](N)c3ccccc3)C(=O)N2[C@H]1C(=O)O [AMPICILLIN] | 2 (≈ 0.699 µg/mL) | 2 (≈ 0.699 µg/mL)

Second part, the compound after the results:

MIC [1] [µM] | MIC [2] [µM] | SMILES
280 (≈ 98.9 µg/mL) | 570 (≈ 201 µg/mL) | CN1O[C@H]2C(=O)N(c3ccccc3)C(=O)[C@H]2[C@@H]1c1ccc([N+](=O)[O-])cc1
> 3600 | 3600 (≈ 1600 µg/mL) | COc1cc([C@@H]2[C@@H]3C(=O)N(c4ccccc4)C(=O)[C@@H]3ON2C)ccc1OCc1ccccc1
1130 (≈ 502 µg/mL) | 280 (≈ 124 µg/mL) | COc1cc([C@H]2[C@@H]3C(=O)N(c4ccccc4)C(=O)[C@@H]3ON2C)ccc1OCc1ccccc1
5490 (≈ 1600 µg/mL) | 2750 (≈ 801 µg/mL) | CN1C(=O)[C@@H]2[C@@H](ON(C)[C@H]2c2ccc([N+](=O)[O-])cc2)C1=O
710 (≈ 251 µg/mL) | 570 (≈ 201 µg/mL) | CN1O[C@H]2C(=O)N(c3ccccc3)C(=O)[C@H]2[C@H]1c1ccc([N+](=O)[O-])cc1
520 (≈ 201 µg/mL) | 130 (≈ 50.3 µg/mL) | CN1O[C@H]2C(=O)N(c3ccccc3)C(=O)[C@H]2[C@@H]1c1ccc(Br)cc1 (relative stereo)
280 (≈ 98.4 µg/mL) | 280 (≈ 98.4 µg/mL) | CN1C(=O)[C@H]2[C@@H](c3ccc(N(C)C)cc3)N(c3ccccc3)O[C@H]2C1=O (relative stereo)
80 (≈ 25.4 µg/mL) | 80 (≈ 25.4 µg/mL) | CCN(CC)c1ccc([C@@H]2[C@@H]3C(=O)N(C)C(=O)[C@@H]3ON2C)cc1 (relative stereo)
> 5790 | 5790 (≈ 1600 µg/mL) | COc1ccc([C@@H]2[C@@H]3C(=O)N(C)C(=O)[C@@H]3ON2C)cc1 (relative stereo)
6150 (≈ 1600 µg/mL) | 3070 (≈ 799 µg/mL) | Cc1ccc([C@H]2[C@@H]3C(=O)N(C)C(=O)[C@@H]3ON2C)cc1 (relative stereo)
1180 (≈ 399 µg/mL) | 590 (≈ 200 µg/mL) | COc1ccc([C@@H]2[C@@H]3C(=O)N(c4ccccc4)C(=O)[C@@H]3ON2C)cc1 (relative stereo)
5190 (≈ 1600 µg/mL) | > 5190 | CN1O[C@H]2C(=O)N(c3ccccc3)C(=O)[C@H]2[C@H]1c1ccccc1 (relative stereo)
650 (≈ 249 µg/mL) | 330 (≈ 126 µg/mL) | COc1cc([C@H]2[C@@H]3C(=O)N(C)C(=O)[C@@H]3ON2C)ccc1OCc1ccccc1 (relative stereo)
520 (≈ 201 µg/mL) | 120 (≈ 46.5 µg/mL) | CN1O[C@H]2C(=O)N(c3ccccc3)C(=O)[C@H]2[C@H]1c1ccc(Br)cc1 (relative stereo)
> 6150 | 6150 (≈ 1600 µg/mL) | Cc1ccc([C@@H]2[C@@H]3C(=O)N(C)C(=O)[C@@H]3ON2C)cc1 (relative stereo)
1430 (≈ 401 µg/mL) | 710 (≈ 199 µg/mL) | CN1C(=O)[C@@H]2[C@@H](ON(C)[C@H]2c2cccc(Cl)c2)C1=O (relative stereo)
5530 (≈ 1600 µg/mL) | 1380 (≈ 399 µg/mL) | CN1C(=O)[C@@H]2[C@@H](ON(C)[C@H]2c2ccc(N(C)C)cc2)C1=O (relative stereo)
130 (≈ 49.7 µg/mL) | 130 (≈ 49.7 µg/mL) | COc1cc([C@@H]2[C@@H]3C(=O)N(C)C(=O)[C@@H]3ON2C)ccc1OCc1ccccc1 (relative stereo)
1140 (≈ 401 µg/mL) | 280 (≈ 98.4 µg/mL) | CN1C(=O)[C@@H]2[C@@H](ON(c3ccccc3)[C@H]2c2ccc(N(C)C)cc2)C1=O (relative stereo)
3100 (≈ 999 µg/mL) | 3100 (≈ 999 µg/mL) | Cc1ccc([C@@H]2[C@@H]3C(=O)N(c4ccccc4)C(=O)[C@@H]3ON2C)cc1 (relative stereo)
1180 (≈ 399 µg/mL) | 1180 (≈ 399 µg/mL) | COc1ccc([C@H]2[C@@H]3C(=O)N(c4ccccc4)C(=O)[C@@H]3ON2C)cc1 (relative stereo)

Reference: ChEMBL document CHEMBL1142917, “Synthesis and structure-antibacterial activity relationship investigation of isomeric 2,3,5-substituted perhydropyrrolo[3,4-d]isoxazole-4,6-diones” (2007)
